According to ChEMBL document CHEMBL4689842, “EUbOPEN Chemogenomics Library wave 1” (2021):
Values joined by “and” are separate entries in the source; they are usually repeats but may differ in a detail not shown here. Equal entries are not always repeated.

Test system: Fibroblast
Test: Multiplex assay against human fibroblast
Type: toxicity, cell-based
Procedure, shortened: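 Imaging took place on a CQ1 microscope at 37°C and 5% CO2 once compound had been added to live cells stained at seeding with Hoechst33342, BioTracker Green Microtubule Cytoskeleton Dye, MitoTracker Red and Annexin V Alexa Fluor 680. CellPathfinder machine-learning gating classed cells as Hoechst high-intensity objects or normal cells, classed normal cells as having healthy, pyknosed or fragmented nuclei, and classed pyknosed cells as mitotic or apoptotic. Tubulin, mitochondrial-mass and membrane-permeability phenotypes are per cents of the healthy-nucleus cells.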

[1] = 12 h, 1 µM, compound concentration 1 uM, replicate 1
[2] = 12 h, 1 µM, compound concentration 1 uM, replicate 2
[3] = 12 h, 10 µM, compound concentration 10 uM, replicate 1
[4] = 12 h, 10 µM, compound concentration 10 uM, replicate 2
[5] = 24 h, 1 µM, compound concentration 1 uM, replicate 1
[6] = 24 h, 1 µM, compound concentration 1 uM, replicate 2
[7] = 24 h, 10 µM, compound concentration 10 uM, replicate 1
[8] = 24 h, 10 µM, compound concentration 10 uM, replicate 2
[9] = 48 h, 1 µM, compound concentration 1 uM, replicate 1
[10] = 48 h, 1 µM, compound concentration 1 uM, replicate 2
[11] = 48 h, 10 µM, compound concentration 10 uM, replicate 1
[12] = 48 h, 10 µM, compound concentration 10 uM, replicate 2

Which results are given for `CNC(=O)c1ccc(Nc2ncc(C(F)(F)F)c(NCc3nccnc3N(C)S(C)(=O)=O)n2)cc1` [DEFACTINIB]?
Population Apoptotic (%) [1]: 66% and 80%; Population Fragmented Nuclei (%) [1]: 31% and 21%; Population Healthy Nuclei (%) [1]: 51% and 60%; Population Hoechst High Intensity Objects (%) [1]: 12% and 14%; Population Membrane Permeable-Phenotype (%) [1]: 8% and 23%; Population Mitochondria Different-Phenotype (%) [1]: 2% and 4%; Population Mitotic Cells (%) [1]: 33% and 20%; Population Normal (%) [1]: 87% and 85%; Population Pyknosed Nuclei (%) [1]: 17%; Total Cell Count [1]: 217 and 234; Population Apoptotic (%) [2]: 25% and 42%; Population Fragmented Nuclei (%) [2]: 60% and 57%; Population Healthy Nuclei (%) [2]: 32% and 27%; Population Hoechst High Intensity Objects (%) [2]: 22% and 35%; Population Membrane Permeable-Phenotype (%) [2]: 0% and 7%; Population Mitochondria Different-Phenotype (%) [2]: 15% and 23%; Population Mitotic Cells (%) [2]: 75% and 57%; Population Normal (%) [2]: 77% and 64%; Population Pyknosed Nuclei (%) [2]: 6% and 14%; Population Tubulin-Different-Phenotype (%) [2]: 20% and 38%; Total Cell Count [2]: 79 and 73; Population Apoptotic (%) [3]: 90% and 80%; Population Fragmented Nuclei (%) [3]: 24% and 29%; Population Healthy Nuclei (%) [3]: 58%; Population Hoechst High Intensity Objects (%) [3]: 8%; Population Membrane Permeable-Phenotype (%) [3]: 21% and 7%; Population Mitochondria Different-Phenotype (%) [3]: 3%; Population Mitotic Cells (%) [3]: 9% and 20%; Population Normal (%) [3]: 91%; Population Pyknosed Nuclei (%) [3]: 17% and 12%; Total Cell Count [3]: 208 and 174; Population Apoptotic (%) [4]: 42% and 33%; Population Fragmented Nuclei (%) [4]: 42% and 66%; Population Healthy Nuclei (%) [4]: 47% and 25%; Population Hoechst High Intensity Objects (%) [4]: 24% and 47%; Population Membrane Permeable-Phenotype (%) [4]: 12% and 0%; Population Mitochondria Different-Phenotype (%) [4]: 18% and 50%; Population Mitotic Cells (%) [4]: 57% and 66%; Population Normal (%) [4]: 75% and 52%; Population Pyknosed Nuclei (%) [4]: 10% and 7%; Population Tubulin-Different-Phenotype (%) [4]: 54% and 40%; Total Cell Count [4]: 93 and 74; Population Apoptotic (%) [5]: 66% and 85%; Population Fragmented Nuclei (%) [5]: 23% and 35%; Population Healthy Nuclei (%) [5]: 59% and 48%; Population Hoechst High Intensity Objects (%) [5]: 18% and 11%; Population Mitochondria Different-Phenotype (%) [5]: 3% and 7%; Population Mitotic Cells (%) [5]: 33% and 14%; Population Normal (%) [5]: 81% and 88%; Population Pyknosed Nuclei (%) [5]: 16% and 15%; Total Cell Count [5]: 205 and 241; Population Fragmented Nuclei (%) [6]: 55% and 61%; Population Healthy Nuclei (%) [6]: 39% and 19%; Population Hoechst High Intensity Objects (%) [6]: 30% and 29%; Population Mitochondria Different-Phenotype (%) [6]: 5% and 0%; Population Mitotic Cells (%) [6]: 100% and 40%; Population Normal (%) [6]: 69% and 70%; Total Cell Count [6]: 62 and 74; Population Apoptotic (%) [7]: 80% and 73%; Population Fragmented Nuclei (%) [7]: 33% and 25%; Population Healthy Nuclei (%) [7]: 45% and 64%; Population Hoechst High Intensity Objects (%) [7]: 10% and 15%; Population Membrane Permeable-Phenotype (%) [7]: 21% and 10%; Population Mitotic Cells (%) [7]: 20% and 26%; Population Normal (%) [7]: 89% and 84%; Population Pyknosed Nuclei (%) [7]: 21% and 9%; Total Cell Count [7]: 210 and 186; Population Apoptotic (%) [8]: 75% and 50%; Population Fragmented Nuclei (%) [8]: 49% and 57%; Population Healthy Nuclei (%) [8]: 44% and 37%; Population Hoechst High Intensity Objects (%) [8]: 27% and 35%; Population Membrane Permeable-Phenotype (%) [8]: 14% and 0%; Population Mitochondria Different-Phenotype (%) [8]: 10% and 13%; Population Mitotic Cells (%) [8]: 25% and 50%; Population Normal (%) [8]: 72% and 64%; Population Pyknosed Nuclei (%) [8]: 6% and 5%; Population Tubulin-Different-Phenotype (%) [8]: 46% and 26%; Total Cell Count [8]: 87 and 62

`Cc1ccc(C)c(Oc2ccncc2C(=O)N2CCN(C3CC3)c3ccccc32)c1` was tested. Which “Population Apoptotic (%)” value [1] did it give?
The value was 75%.

What about the “Population Fragmented Nuclei (%)” value [1] of the same compound?
Its value is 20%.

And the “Population Healthy Nuclei (%)” value [1]?
Its value is 58%.

What about the “Population Hoechst High Intensity Objects (%)” value [1] of the same compound?
The value was 13%.

And the “Population Normal (%)” value [1]?
Its value is 86%.

And the “Total Cell Count” value [1]?
Its value is 90.

And the “Population Apoptotic (%)” value [2]?
The value was 66%.

What about the “Population Healthy Nuclei (%)” value [2] of the same compound?
The value was 75%.

And the “Population Hoechst High Intensity Objects (%)” value [2]?
The value was 10%.

What about the “Population Normal (%)” value [2] of the same compound?
The value was 89%.

What about the “Total Cell Count” value [2] of the same compound?
The value was 73.

And the “Population Apoptotic (%)” value [3]?
The value was 59%.

And the “Population Fragmented Nuclei (%)” value [3]?
The value was 27%.

What about the “Population Healthy Nuclei (%)” value [3] of the same compound?
The value was 43%.

And the “Population Hoechst High Intensity Objects (%)” value [3]?
Its value is 10%.

And the “Population Normal (%)” value [3]?
The value was 89%.

And the “Total Cell Count” value [3]?
Its value is 178.

And the “Population Apoptotic (%)” value [4]?
Its value is 33%.

What about the “Population Fragmented Nuclei (%)” value [4] of the same compound?
The value was 6%.

What about the “Population Healthy Nuclei (%)” value [4] of the same compound?
The value was 72%.

What about the “Population Hoechst High Intensity Objects (%)” value [4] of the same compound?
The value was 3%.

What about the “Population Normal (%)” value [4] of the same compound?
Its value is 96%.

And the “Total Cell Count” value [4]?
Its value is 59.

What about the “Population Apoptotic (%)” value [5] of the same compound?
The value was 52%.

What about the “Population Fragmented Nuclei (%)” value [5] of the same compound?
Its value is 19%.

What about the “Population Healthy Nuclei (%)” value [5] of the same compound?
The value was 56%.

And the “Population Hoechst High Intensity Objects (%)” value [5]?
Its value is 19%.

What about the “Population Normal (%)” value [5] of the same compound?
Its value is 80%.

And the “Total Cell Count” value [5]?
The value was 88.

What about the “Population Apoptotic (%)” value [6] of the same compound?
The value was 42%.

And the “Population Fragmented Nuclei (%)” value [6]?
Its value is 27%.

And the “Population Healthy Nuclei (%)” value [6]?
Its value is 60%.

And the “Population Hoechst High Intensity Objects (%)” value [6]?
Its value is 6%.

And the “Population Normal (%)” value [6]?
The value was 93%.

What about the “Total Cell Count” value [6] of the same compound?
Its value is 71.

What about the “Population Apoptotic (%)” value [7] of the same compound?
Its value is 55%.

And the “Population Fragmented Nuclei (%)” value [7]?
Its value is 26%.

And the “Population Healthy Nuclei (%)” value [7]?
Its value is 51%.

And the “Population Hoechst High Intensity Objects (%)” value [7]?
The value was 6%.

And the “Population Normal (%)” value [7]?
The value was 93%.

And the “Total Cell Count” value [7]?
The value was 189.

What about the “Population Apoptotic (%)” value [8] of the same compound?
Its value is 53%.

And the “Population Healthy Nuclei (%)” value [8]?
Its value is 66%.

What about the “Population Hoechst High Intensity Objects (%)” value [8] of the same compound?
The value was 7%.

What about the “Population Normal (%)” value [8] of the same compound?
Its value is 92%.

What about the “Total Cell Count” value [8] of the same compound?
The value was 65.

What about the “Population Apoptotic (%)” value [9] of the same compound?
The value was 80%.

What about the “Population Fragmented Nuclei (%)” value [9] of the same compound?
The value was 23%.

What about the “Population Healthy Nuclei (%)” value [9] of the same compound?
Its value is 57%.

What about the “Population Hoechst High Intensity Objects (%)” value [9] of the same compound?
The value was 11%.

What about the “Population Normal (%)” value [9] of the same compound?
The value was 88%.

What about the “Total Cell Count” value [9] of the same compound?
The value was 87.

What about the “Population Apoptotic (%)” value [10] of the same compound?
Its value is 50%.

What about the “Population Fragmented Nuclei (%)” value [10] of the same compound?
The value was 24%.

And the “Population Healthy Nuclei (%)” value [10]?
The value was 72%.

What about the “Population Normal (%)” value [10] of the same compound?
Its value is 84%.

What about the “Total Cell Count” value [10] of the same compound?
The value was 91.

What about the “Population Apoptotic (%)” value [11] of the same compound?
Its value is 66%.

What about the “Population Fragmented Nuclei (%)” value [11] of the same compound?
The value was 40%.

What about the “Population Healthy Nuclei (%)” value [11] of the same compound?
The value was 52%.

And the “Population Hoechst High Intensity Objects (%)” value [11]?
Its value is 9%.

And the “Population Normal (%)” value [11]?
Its value is 91%.

And the “Total Cell Count” value [11]?
Its value is 211.

What about the “Population Apoptotic (%)” value [12] of the same compound?
Its value is 25%.

What about the “Population Fragmented Nuclei (%)” value [12] of the same compound?
The value was 42%.

And the “Population Healthy Nuclei (%)” value [12]?
The value was 54%.

And the “Population Hoechst High Intensity Objects (%)” value [12]?
The value was 7%.

And the “Population Normal (%)” value [12]?
The value was 92%.

What about the “Total Cell Count” value [12] of the same compound?
Its value is 159.
